Experimental data as given in paper PMC10718585 (RSC Medicinal Chemistry, 2023).

Key:
[1] = tested on: U87, T98 and bEnd.3 cells; assay: PrestoBlue cell viability screen, cell line not given; type: cell-based; settings: BEND3, 120 h
Summary of the method: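 bEnd.3 cells, grown in DMEM with 10% FBS and 2 mM L-glutamine, seeded at 1 × 10^4 per well. After 48 h at 37 °C/5% CO2 the medium was replaced and 20× compound dilutions in DMEM added (3–30 μM 3-point or 0.03–30 μM semi-log 7-point). DMSO 0.1% v/v served as untreated control. After 5 d, PrestoBlue was added for 60–90 min (ex 540/em 590 nm). EC50 came from a four-parameter logistic fit, minimum constrained to zero, normalised to untreated cells.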

T98 cells = assay: PrestoBlue dose–response cell viability assay, 5 d; type: cell-based, human; settings: T98 versus U87 and bEnd.3, 3-point screen
LCK = LCK (Homo sapiens, UniProt P06239); assay: Z′-LYTE kinase inhibition; type: biochemical; settings: 3-point dose–response (0.1, 1, 10 μM), ATP Km app
Summary of the method: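 Z′-LYTE FRET assay: a peptide substrate tagged with a FRET pair, with protease cleavage distinguishing phospho from non-phospho peptide, read ratiometrically. Wild-type kinase was tested at 0.1, 1 and 10 μM in duplicate, with 1% DMSO and ATP at apparent Km. 100% inhibition was set without ATP; 0% used a synthetically phosphorylated substrate peptide. IC50 came from the dose-response curve.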

U87 cells = assay: PrestoBlue dose–response cell viability assay, 5 d; type: cell-based, human; settings: U87, 3-point screen

Chain of LCK (P06239 whole entry): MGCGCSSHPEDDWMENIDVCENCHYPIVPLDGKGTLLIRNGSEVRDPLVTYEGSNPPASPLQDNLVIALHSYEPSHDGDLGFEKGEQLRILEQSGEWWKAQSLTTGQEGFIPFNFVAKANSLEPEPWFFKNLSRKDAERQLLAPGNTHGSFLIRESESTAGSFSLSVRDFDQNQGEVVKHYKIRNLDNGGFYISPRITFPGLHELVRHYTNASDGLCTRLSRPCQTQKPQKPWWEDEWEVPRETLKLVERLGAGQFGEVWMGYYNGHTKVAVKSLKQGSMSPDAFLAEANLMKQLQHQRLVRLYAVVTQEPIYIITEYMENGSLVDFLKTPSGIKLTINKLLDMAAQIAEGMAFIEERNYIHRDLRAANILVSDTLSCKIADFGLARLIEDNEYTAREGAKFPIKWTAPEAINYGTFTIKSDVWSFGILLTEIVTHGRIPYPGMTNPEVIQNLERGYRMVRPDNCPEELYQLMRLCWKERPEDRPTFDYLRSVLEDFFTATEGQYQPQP

| Compound | antiproliferative selectivity profile (T98 cells) | other results |
| --- | --- | --- |
| CC1CCN(CC#Cc2nn(CC3CCCC3)c3ncnc(N)c23)CC1 [A3] |  | EC50 [1]: < 30 µM |
| CNc1ncc2c(C#CCN3CCC(NC(C)=O)CC3)nn(CC3CCCC3)c2n1 [B16] | selective antiproliferative profile against the T98 cell line |  |
| CNc1ncc2c(C#CCN3CCCCCC3)nn(CC3CCCC3)c2n1 [B21] | selective antiproliferative profile against the T98 cell line |  |
| CCOC(=O)C1CCN(CC#Cc2nn(CC3CCCC3)c3nc(NC)ncc23)CC1 [B22] | selective antiproliferative profile against the T98 cell line |  |
| CCOC(=O)N1CCN(CC#Cc2nn(CC3CCCC3)c3nc(NC)ncc23)CC1 [B23] | selective antiproliferative profile against the T98 cell line |  |
| CN(C)C1CCN(CC#Cc2nn(C3CCCC3)c3nc(NCc4ccccc4)ncc23)C1 (stereo not shown) [B58, N-Benzyl-1-cyclopentyl-3-(3-(3-(dimethylamino)pyrrolidine-1-yl)prop-1-yn-1-yl)-1H-pyrazolo[3,4-d]pyrimidin-6-amine] |  | IC50 (LCK): 2.27 µM |
| Cn1nnc2c(C(N)=O)ncn2c1=O [TMZ, temozolomide] |  | antiproliferative activity (U87 cells): some level of antiproliferative activity |
